# Jurkat tox 60K: cytotoxicity toward Jurkat T cells, primary screen, cytotoxicity control, cell-based, Jurkat E6.1, 60K MLSMR library; Jurkat E6.1 viability, ATP luminescence, 48 h; inhibition, % at 4 µM; 1.2% of 56,000 active; AID 463, 2006;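 active = inhibition above the mean inhibition of all tested compounds plus 3 SD, cut at about 28% in these data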
# D1 allo mod: D1 CRE-luciferase signal change, two-sided – cell-based, HEK293 D1, dopamine EC30, D1 allosteric modulator project, primary screen; dopamine EC30 potentiation; actives deviate in either direction; B-score at 10 µM; 5.9% of 58,000 active;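 active = luminescence count or its row- and column-corrected plate score outside the 99.7% band of the plate's sample wells, on either side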
# Target sequence (P21728 whole entry, looked up): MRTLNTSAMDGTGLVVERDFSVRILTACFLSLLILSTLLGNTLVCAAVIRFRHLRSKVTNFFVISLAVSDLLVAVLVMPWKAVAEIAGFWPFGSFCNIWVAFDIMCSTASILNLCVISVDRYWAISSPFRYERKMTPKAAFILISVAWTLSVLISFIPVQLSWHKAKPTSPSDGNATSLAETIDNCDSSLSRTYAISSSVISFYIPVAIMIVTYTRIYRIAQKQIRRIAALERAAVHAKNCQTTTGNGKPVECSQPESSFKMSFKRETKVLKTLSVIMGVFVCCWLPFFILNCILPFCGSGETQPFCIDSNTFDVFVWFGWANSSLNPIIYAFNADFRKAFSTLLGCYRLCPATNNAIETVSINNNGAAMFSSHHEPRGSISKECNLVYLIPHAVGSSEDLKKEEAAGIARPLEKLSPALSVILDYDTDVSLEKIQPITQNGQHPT
# HEK293 NFkB inh: inhibitors of PMA/ionomycin-induced NF-kB reporter, primary screen, antigen receptor NF-kB inhibitor project, cell-based, HEK-293 luciferase reporter, luminescence | HEK-293 NF-kB luciferase reporter | inhibition, % at 3 µM | 0.21% of 62,000 active | AID 465, 2006;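 active = inhibition above the mean of all tested compounds plus 3 SD, cut at about 40% in these data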;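 also: 0% = stimulated DMSO wells and 100% = 10 µM reference inhibitor 5653914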
#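 Signal: luciferase luminescence; Material: HEK-293 cells with stable firefly luciferase reporter driven by four HIV NF-kB elements; Probe or stimulus: PMA with ionomycin; Replication: tested once; Times: 1 h compound pretreatment, then 16 h stimulation at 37 °C, 5% CO2; Benchmarks: DMSO and 10 µM reference inhibitor; Evaluation: per-plate % inhibition versus controls.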
# M1 agonist: M1 muscarinic receptor agonists, primary screen, CHO-M1 cells, Fluo-4 calcium, agonist mode. AID 626, 2007. Fluo-4 calcium fluorescence; active compounds read high. B-score at 10 µM. Muscarinic acetylcholine receptor M1. 3% of 64,000 active;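 active = fluorescence rise, raw or as B-score row- and column-corrected plate score, outside the 99.7% band of its plate's samples, either direction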
# hDAT+cocaine: changed hDAT dopamine uptake under cocaine IC80, either direction, primary screen, cocaine antagonist project, cell-based, LLC-PK1 hDAT, [14C]-dopamine uptake, MLSMR; Sodium-dependent dopamine transporter (Homo sapiens), Q01959; LLC-PK1 hDAT cells, [14C]-dopamine uptake with cocaine IC80; actives deviate in either direction; B-score at 10 µM; 1.3% of 110,000 active;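 active = Z score or B-score, a plate-position-corrected score, falls beyond the plate's 99.7% confidence bounds, in either direction; inactive = both scores lie inside the 99.7% bounds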;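 also: scored against the spread of the other compound wells on the same plate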
# M1 antag: antagonists of rat M1 muscarinic receptor | CHO-M1 cells, Fluo-4 calcium, ACh EC80 antagonist mode; active compounds read low | AID 628, 2007 | B-score at 10 µM | Muscarinic acetylcholine receptor M1 (Rattus norvegicus), P08482 | 3.4% of 64,000 active;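 active = calcium fluorescence response, raw or row-and-column corrected B-score, differing from the plate sample mean either way at a set confidence level, mostly lower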
# Starred values were filed as active, the others as inactive; . = no result shown. An excerpt weighted towards active compounds, which were near 7.6% of everything screened.
SMILES,Jurkat tox 60K,D1 allo mod,HEK293 NFkB inh,M1 agonist,hDAT+cocaine,M1 antag
COc1ccc(CCNC(=O)c2cc(-c3ccc(C)cc3O)n[nH]2)cc1OC,.,.,.,.,0.86,.
N=c1sccn1CC(=O)Nc1cc(Cl)ccc1Oc1ccccc1,.,.,.,.,0.0095,.
CCNc1nc2c(c(=O)n(C)c(=O)n2C)n1Cc1ccc(Cl)cc1,58*,.,15,2.6*,.,-0.72
COc1ccc(C)cc1Nc1cc(C)nc2nc(C)nn12,36*,0.46,-3,-0.15,-1.1,-0.92
CCOC(=O)C1=C(C)NC(=S)NC1c1ccc(-c2cccc(Cl)c2C)o1 (stereo not drawn),.,.,.,.,-8.7*,.
CCc1ccc(OCCNC(=O)c2cccs2)cc1,.,.,.,.,-0.52,.
CCCCCCCCC(=O)Nc1cc(C)ccc1OC,.,.,.,.,-7.9*,.
CCOC(=O)C1CCCN(c2c(N3CCN(c4ccccn4)CC3)c(=O)c2=O)C1 (stereo not drawn),1,0.13,2,0.51,0.5,-0.45
Cc1cccc(Cn2c(SCC(=O)Nc3ccccc3)nc3c2c(=O)[nH]c(=O)n3C)c1,4,3.1,7,-0.68,-0.3,-0.11
COc1ccccc1C1Nc2cccc3cccc(c23)N1,.,.,.,.,-0.18,.
CCN(CC)c1ccc(NC(=O)c2ccccc2F)cc1,57*,-5*,-28,2.1,1,-0.016
O=C(c1ccc(NC2=NC3CS(=O)(=O)CC3S2)cc1)N1CCN(C(=O)c2ccco2)CC1 (stereo not drawn),-11,-0.56,12,0.66,-0.9,-1.3
CCOC(=O)N1CCC(NC(=O)C2CCCCN2S(=O)(=O)c2ccc(F)cc2)CC1 (stereo not drawn),0,0.21,3,0.63,-1,-0.39
COCC(C)Nc1ncnc2c1cnn2-c1ccc(Cl)cc1 (stereo not drawn),.,.,.,2.3,2.7*,-2.2
C/C(NCc1ccccc1)=C(\C#N)C(=O)NCc1ccccc1,.,.,.,.,0.0051,.
COc1ccc2occ(C(=O)c3coc4ccc(O)c(CN(C)C)c34)c2c1,-2,-1.1,18,-1.4,1.5,-0.74
Cc1cccc(N(C)C(=O)c2cc3cc4ccc(C)cc4nc3o2)c1,10,3.4,14,1.1,-0.78,0.7
CON=C1CCN(c2ncc(C(F)(F)F)cc2Cl)CC1,.,.,.,.,-0.09,.
COc1ccccc1N1CCN(CC(O)COc2c(OC)cccc2OC)CC1 (stereo not drawn),8,-4.6*,16,1.1,-1.3,0.0025
Cn1c(=O)oc2cc(S(=O)(=O)N3CCCc4ccccc43)ccc21,91*,.,8,-0.25,-0.6,-1.2
Cc1ccnc(NS(=O)(=O)c2ccc(CC(C)C)cc2)c1,.,.,.,.,-2.1,.
Cc1cc(C(=O)OCC(=O)NCc2ccco2)c(C)n1-c1ccc(F)cc1,75*,-0.11,30,-1.2,1.6,0.4
COc1ccccc1NC(=O)CN1CCN(CC(=O)Nc2ccc3c(c2)OCCO3)CC1,-16,0.059,-7,1.6,3.1*,-0.037
COc1ccccc1NC(=S)N1CCC(c2nc3cc(C)c(C)cc3[nH]2)CC1,.,.,.,.,-2.3*,.
COc1cc(CN2CCN(c3cccc(Cl)c3)CC2)cc(OC)c1OC,81*,-2.4,21,-0.23,2.5,-1.3
SMILES,Jurkat tox 60K,D1 allo mod,HEK293 NFkB inh,M1 agonist,hDAT+cocaine,M1 antag
CCOC(=O)C(C(C)=O)c1c(Br)c(O)c(O)c2c(C(=O)c3ccc(C)cc3)coc12 (stereo not drawn),61*,-1.3,47*,-0.22,-0.03,0.22
CN(CCO)c1ccc([N+](=O)[O-])cc1C(=O)O,.,.,.,.,-0.78,.
CCOC(=O)c1ccc(N=C2NC(=O)CS2)cc1,-5,-0.061,7,2.4,0.43,-0.09
O=C(Nc1ccc(-c2nc3ccccc3[nH]2)cc1)C1CCCO1 (stereo not drawn),24,-5*,-24,0.25,0.059,0.012
CN(C)c1ccc(C(=O)OCc2ccccc2)cc1,.,.,.,.,0.57,.
CCC(c1nnnn1Cc1ccco1)N(Cc1cc2cc(C)cc(C)c2[nH]c1=O)CC1CCCO1 (stereo not drawn),0,0.24,18,-0.56,0.32,0.13
Cc1ccc(-c2nc3cc(NC(=O)C(C)C)ccc3o2)cc1,7,-2.4*,-78,0.06,-0.14,0.6
CCCCSc1nc2sc3c(c2c(=O)[nH]1)CCC3,.,.,.,.,0.00019,.
Cc1ccc(OC(=O)c2ccccc2P(=O)(O)O)cc1,.,.,.,.,-0.47,.
Cc1nn(CC(C)C)c(=S)[nH]c1=O,4,0.49,2,.,-0.72,.
COc1cc(NC(=O)CSc2nccc(C)n2)c(C(=O)O)cc1OC,5,-0.76,4,-0.6,-0.56,1.2*
O=C(NCCN1CCOCC1)c1cc2n(n1)C(C(F)(F)F)CC(c1ccc(F)cc1)N2 (stereo not drawn),.,.,.,0.11,-0.22,1
O=C(C1CC1)N1CCc2cc(Br)cc(S(=O)(=O)N3CCCCCC3)c21,.,.,14,-0.43,6*,0.12
O=C(NCc1cccnc1)c1cc(-c2ccccc2)on1,-7,0.21,-9,-0.49,3.6*,-0.24
CN(C)c1ccc(N=Cc2ccco2)cc1,-7,-0.0048,16,-0.52,-0.14,-0.03
CCOC(=O)C(C)Sc1nc2c(c(=O)[nH]c(=O)n2C)n1CCc1ccccc1 (stereo not drawn),4,5.6*,13,0.31,-0.0066,-0.5
CCOC(=O)c1c(C)oc2cc(Br)c(OC)cc12,-3,0.28,13,0.03,-1.5,-0.22
CCCCN1C2=NCCCN2c2cc(C)c(C)cc21,7,-3.4*,-21,-0.0058,.,1.2
CCOC(=O)c1c(NC(=O)CC2SC(=NC)N(C)C2=O)sc(C)c1C (stereo not drawn),.,.,.,.,-0.93,.
C/C(NCc1cccnc1)=C(\C#N)C(=O)NCc1ccccc1,1,0.75,-1,0.64,0.68,2.2*
CN(C)S(=O)(=O)c1ccc(C(=O)Nc2nc(-c3cccs3)cs2)cc1,36*,-2.6,1,-0.2,-0.76,0.05
Cc1csc(NC(=O)c2cc3c(s2)CCC3)n1,.,-5.6*,-24,3.2,1.9,0.016
CC1(C)N=C(c2cccc(F)c2)C(=O)N1,1,-0.6,16,-0.15,-0.073,-0.024
COC(=O)c1cc(-c2ccc(OC)c(OC)c2)n[nH]1,.,7*,1,-0.12,-0.46,0.68
CC12CC3CC(C)(C1)CC(CN)(C3)C2,.,.,.,.,-0.7,.

# Screening results deposited in PubChem BioAssay by several laboratories.
